# Laboratory results published in ChEMBL document CHEMBL1138351, “Small, potent, and selective diaryl phosphonate inhibitors for urokinase-type plasminogen activator with in vivo antimetastatic properties” (J Med Chem, 2007).
# Assays:
# Rattus norvegicus [1] = assay: Toxicity in Brown Norwegian rat bearing BN472 tumor assessed as increase in spleen weight at 0.1 mg/kg, ip administered once daily after 4 days of tumor transplantation for 17 to 18 days relative to control; assay type: organism-based; parameters: dose 0.1 mg/kg, route intraperitoneal; conditions: in vivo
# Procedure, shortened: (§1)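 Orthotopic BN472 breast tumour model in rats. Daily i.p. dosing at 0.1 or 1 mg/kg started on day 4 and ran 17–18 days, with vehicle-only i.p. controls. Side effects were assessed from body weight and the weights of several organs, compared with controls.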
# Rattus norvegicus [2] = assay: Toxicity in Brown Norwegian rat bearing BN472 tumor assessed as effect on body weight at 1 mg/kg, ip administered once daily after 4 days of tumor transplantation for 17 to 18 days relative to control; assay type: organism-based; parameters: dose 1 mg/kg, route intraperitoneal; conditions: in vivo; procedure, shortened: as §1
# [3] = Antimetastatic activity against Brown Norwegian rat bearing BN472 tumor assessed as reduction of interpectoral lymph node weight at 0.1 mg/kg, ip administered once daily after 4 days of tumor transplantation for 17 to 18 days relative to control; assay type: functional; parameters: scale not given: the % may be the effect or the level left; conditions: route intraperitoneal
# Rattus norvegicus [4] = assay: Toxicity in Brown Norwegian rat bearing BN472 tumor assessed as increase in kidney weight at 0.1 mg/kg, ip administered once daily after 4 days of tumor transplantation for 17 to 18 days relative to control; assay type: organism-based; parameters: dose 0.1 mg/kg, route intraperitoneal; conditions: in vivo; procedure, shortened: as §1
# [5] = molecular target: Tissue-type plasminogen activator (Homo sapiens, UniProt P00750); assay: Inhibition of human recombinant tPA
# [6] = Antitumor activity aganist Brown Norwegian rat bearing BN472 tumor assessed as reduction of tumor size at 0.1 mg/kg, ip administered once daily after 4 days of tumor transplantation for 17 to 18 days relative to control; assay type: functional; parameters: scale not given: the % may be the effect or the level left; conditions: route intraperitoneal
# Procedure, shortened: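 Rats bearing orthotopic BN472 breast tumours (grown three days) were dosed i.p. daily from day 4 for 17–18 days at 0.1 or 1 mg/kg. Vehicle-only i.p. controls were included. Tumour size and tumour weight were measured at the end of the treatment period and compared with controls.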
# [7] = Stability in human plasma after 3 hrs; assay type: ADME, cell-free; conditions: read-out: Stability
# Procedure, shortened: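 Compound was added from 10 mM DMSO stock to human plasma at 200 µM final and shaken at 37 °C for up to 24 h. Aliquots were quenched in methanol and centrifuged. The supernatant was diluted with internal standard and analysed by LC/MS/MS in triplicate. Result is given as % parent compound remaining.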
# Rattus norvegicus [8] = assay: Toxicity in Brown Norwegian rat bearing BN472 tumor assessed as increase in kidney weight at 1 mg/kg, ip administered once daily after 4 days of tumor transplantation for 17 to 18 days relative to control; assay type: organism-based; parameters: dose 1 mg/kg, route intraperitoneal; conditions: in vivo; procedure, shortened: as §1
# Plasminogen = Plasminogen (Homo sapiens, UniProt P00747); assay: Inhibition of human plasmin
# Procedure, shortened: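 Plasmin from human plasma at about 5 mU was preincubated with inhibitor (0–250 µM final) for 15 min at 37 °C. Substrate was S-2366 at 580 µM in Tris pH 7.4. Initial rate was read at 405 nm, in duplicate. IC50 came from a four-parameter logistic fit.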
# Chain of Tissue-type plasminogen activator (P00750 whole entry): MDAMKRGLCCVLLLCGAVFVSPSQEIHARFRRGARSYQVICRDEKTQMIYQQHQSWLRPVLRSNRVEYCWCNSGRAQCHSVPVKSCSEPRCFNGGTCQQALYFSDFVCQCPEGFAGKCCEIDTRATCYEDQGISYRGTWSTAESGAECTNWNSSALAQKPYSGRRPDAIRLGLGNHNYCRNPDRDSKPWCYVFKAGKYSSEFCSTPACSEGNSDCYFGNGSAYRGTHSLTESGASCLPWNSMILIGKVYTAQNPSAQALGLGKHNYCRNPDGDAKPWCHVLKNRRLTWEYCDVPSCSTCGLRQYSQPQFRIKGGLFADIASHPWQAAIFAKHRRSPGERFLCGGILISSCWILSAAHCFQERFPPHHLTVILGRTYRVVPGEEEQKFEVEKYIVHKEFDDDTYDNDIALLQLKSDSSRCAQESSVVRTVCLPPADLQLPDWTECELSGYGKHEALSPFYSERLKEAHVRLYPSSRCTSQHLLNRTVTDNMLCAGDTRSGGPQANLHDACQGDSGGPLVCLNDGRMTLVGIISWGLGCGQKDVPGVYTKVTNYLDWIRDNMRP
# Chain of Plasminogen (P00747 97-580 limits assumed): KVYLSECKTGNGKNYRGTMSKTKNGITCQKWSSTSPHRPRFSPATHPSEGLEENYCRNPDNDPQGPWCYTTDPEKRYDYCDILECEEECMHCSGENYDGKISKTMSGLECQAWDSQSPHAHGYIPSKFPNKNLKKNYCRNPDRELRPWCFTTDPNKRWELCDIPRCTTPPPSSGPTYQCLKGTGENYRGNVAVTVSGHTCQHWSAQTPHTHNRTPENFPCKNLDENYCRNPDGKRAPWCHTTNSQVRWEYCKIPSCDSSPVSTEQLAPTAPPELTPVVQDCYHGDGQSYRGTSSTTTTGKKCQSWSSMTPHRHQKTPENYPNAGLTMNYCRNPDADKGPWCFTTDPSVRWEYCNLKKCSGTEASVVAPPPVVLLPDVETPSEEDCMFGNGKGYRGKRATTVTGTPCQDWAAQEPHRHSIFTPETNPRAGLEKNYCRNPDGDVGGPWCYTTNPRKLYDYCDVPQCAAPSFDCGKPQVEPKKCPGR
# Chain of Plasminogen (P00747 581-810 limits assumed): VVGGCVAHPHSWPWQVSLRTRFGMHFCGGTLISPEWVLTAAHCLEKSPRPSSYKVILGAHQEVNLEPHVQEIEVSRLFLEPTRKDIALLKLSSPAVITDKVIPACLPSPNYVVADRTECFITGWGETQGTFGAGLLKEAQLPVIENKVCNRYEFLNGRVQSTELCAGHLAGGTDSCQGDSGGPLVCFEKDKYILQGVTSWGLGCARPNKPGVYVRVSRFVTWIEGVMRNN
smiles,measurement,setting,value
COC(=O)NC(Cc1ccc(NC(=N)N)cc1)P(=O)(Oc1ccc(NC(C)=O)cc1)Oc1ccc(NC(C)=O)cc1 (centres undefined),Activity,Rattus norvegicus [1],3%
same,Activity,Rattus norvegicus [2],170.5 g
same,Activity,[3],3%
same,Activity,Rattus norvegicus [4],7%
same,IC50,[5],6.1 µM
same,Activity,[6],10%
same,remaining at 3 h,[7],81%
same,Activity,Rattus norvegicus [8],3%
same,IC50,Plasminogen,2800 nM
